From ChEMBL document CHEMBL2016553, “Design and synthesis of 3-(4,5,6,7-tetrahydro-3H-imidazo[4,5-c]pyridin-2-yl)-1H-quinolin-2-ones as VEGFR-2 kinase inhibitors” (Bioorg Med Chem Lett, 2012)

Columns and labels:
[1] = target: T1, Vascular endothelial growth factor receptor 2 (Homo sapiens, UniProt P35968); assay: Inhibition of recombinant VEGFR-2 kinase domain by homogeneous time-resolved fluorescence assay
[2] = target: T1, Vascular endothelial growth factor receptor 2; assay: Inhibition of VEGFR-2 kinase
Summary of the method: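 HTRF KinEASE assay with recombinant VEGFR-2 kinase domain. Enzyme, ATP and substrate levels were optimised per kit. TR-FRET signal read after detection reagents. IC50 from dose–response curves.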

CYP2D6 = CYP2D6 (Homo sapiens, UniProt P10635); assay: Inhibition of recombinant human CYP2D6 assessed as remaining activity at 10 uM after 20 mins by fluorescence assay; assay type: ADME; details: read-out: Activity
[3] = Metabolic stability in human liver microsomes assessed as compound remaining at 10 uM after 30 mins by LC/MS/MS method; assay type: ADME, Microsome; details: read-out: Stability
CYP1A2 = target: T2, CYP1A2 (Homo sapiens, UniProt P05177); assay: Inhibition of recombinant human CYP1A2 assessed as remaining activity at 10 uM after 20 mins by fluorescence assay; assay type: ADME; details: read-out: Activity
T2 sequence (P05177 whole entry): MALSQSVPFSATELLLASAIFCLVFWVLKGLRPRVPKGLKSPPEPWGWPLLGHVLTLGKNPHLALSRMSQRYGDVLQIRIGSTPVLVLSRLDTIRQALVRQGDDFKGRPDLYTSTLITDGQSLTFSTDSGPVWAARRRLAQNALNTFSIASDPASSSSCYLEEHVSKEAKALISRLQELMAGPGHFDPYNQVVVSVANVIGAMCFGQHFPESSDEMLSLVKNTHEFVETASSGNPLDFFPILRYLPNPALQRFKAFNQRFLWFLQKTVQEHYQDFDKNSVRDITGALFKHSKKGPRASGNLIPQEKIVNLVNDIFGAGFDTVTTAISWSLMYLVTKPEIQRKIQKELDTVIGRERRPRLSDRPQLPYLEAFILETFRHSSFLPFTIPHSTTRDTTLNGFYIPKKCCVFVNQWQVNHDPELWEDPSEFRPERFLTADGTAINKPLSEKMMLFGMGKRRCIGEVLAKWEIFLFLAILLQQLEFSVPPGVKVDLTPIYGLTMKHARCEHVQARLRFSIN

CYP3A4 = CYP3A4 (Homo sapiens, UniProt P08684); assay: Inhibition of recombinant human CYP3A4 assessed as remaining activity at 10 uM after 20 mins by fluorescence assay; assay type: ADME; details: read-out: Activity
CYP2C19 = CYP2C19 (Homo sapiens, UniProt P33261); assay: Inhibition of recombinant human CYP2C19 assessed as remaining activity at 10 uM after 20 mins by fluorescence assay; assay type: ADME; details: read-out: Activity
CYP2C9 = CYP2C9 (Homo sapiens, UniProt P11712); assay: Inhibition of recombinant human CYP2C9 assessed as remaining activity at 10 uM after 20 mins by fluorescence assay; assay type: ADME; details: read-out: Activity
HUVEC [4] = assay: Antiproliferative activity against Vegf-stimulated HUVEC at 1 uM after 24 hrs by WST-1 assay relative to control; assay type: functional, Homo sapiens
Summary of the method: (§1)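 Pooled HUVECs grown in 1:1 EBM-2 with EGM-2 supplements, used at passage eight or lower. Seeded at 10,000 cells/well on collagen type I-coated plates. After 24 h, treated 24 h with rhVEGF (20 ng/mL) plus compound. Proliferation read by Premix WST-1 assay.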

HUVEC [5] = assay: Antiproliferative activity against Vegf-stimulated HUVEC at 0.1 uM after 24 hrs by WST-1 assay relative to control; assay type: functional, Homo sapiens; summary of the method: as §1
HUVEC [6] = assay: Antiproliferative activity against Vegf-stimulated HUVEC at 10 uM after 24 hrs by WST-1 assay relative to control; assay type: functional, Homo sapiens; summary of the method: as §1
HUVEC [7] = assay: Antiangiogenic activity in HUVEC assessed as tube formation at 10 uM after 16 to 18 hrs by microscopy relative to control; assay type: functional, Homo sapiens
Summary of the method: (§2)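 Pooled HUVECs seeded at 40,000/well on wells coated with a 1:1 mix of Matrigel (10 mg/mL) and EBM-2/EGM-2 medium, coating set 1 h at 37 °C. Cells incubated 16–18 h, then fixed. Tube formation imaged by camera and quantified by image analysis.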

HUVEC [8] = assay: Antiangiogenic activity in HUVEC assessed as tube formation at 1 uM after 16 to 18 hrs by microscopy relative to control; assay type: functional, Homo sapiens; summary of the method: as §2
[9] = Metabolic stability in human liver microsomes assessed as compound remaining at 2 uM after 30 mins by LC/MS/MS method; assay type: ADME, Microsome; details: read-out: Stability
Summary of the method: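 Human liver microsomes (0.5 mg/ml) in 100 mM potassium phosphate pH 7.4, test compound final 2 µM. Pre-incubated 5 min at 37 °C, then started with NADPH regenerating solution. Stopped at a single 30 min point with 3 volumes ice-cold acetonitrile containing imipramine (80 ng/ml) as internal standard. Samples vortexed, centrifuged and analysed by LC/MS/MS.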

Sequence of CYP2C9 (P11712 whole entry): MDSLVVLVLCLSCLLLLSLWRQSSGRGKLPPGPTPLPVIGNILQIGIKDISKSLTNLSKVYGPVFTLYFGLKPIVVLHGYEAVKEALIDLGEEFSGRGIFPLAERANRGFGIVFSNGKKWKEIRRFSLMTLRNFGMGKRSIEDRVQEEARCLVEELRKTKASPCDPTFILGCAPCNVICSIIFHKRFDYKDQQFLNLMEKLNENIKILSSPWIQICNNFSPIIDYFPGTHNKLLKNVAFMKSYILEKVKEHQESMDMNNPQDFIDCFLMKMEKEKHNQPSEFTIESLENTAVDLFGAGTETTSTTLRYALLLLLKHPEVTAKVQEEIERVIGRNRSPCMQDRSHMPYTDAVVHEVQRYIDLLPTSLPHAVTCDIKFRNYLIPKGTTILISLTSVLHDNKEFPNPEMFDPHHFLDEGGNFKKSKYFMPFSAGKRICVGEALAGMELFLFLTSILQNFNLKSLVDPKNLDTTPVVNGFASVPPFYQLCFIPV
T1 sequence (P35968 whole entry, the tested form may be a part): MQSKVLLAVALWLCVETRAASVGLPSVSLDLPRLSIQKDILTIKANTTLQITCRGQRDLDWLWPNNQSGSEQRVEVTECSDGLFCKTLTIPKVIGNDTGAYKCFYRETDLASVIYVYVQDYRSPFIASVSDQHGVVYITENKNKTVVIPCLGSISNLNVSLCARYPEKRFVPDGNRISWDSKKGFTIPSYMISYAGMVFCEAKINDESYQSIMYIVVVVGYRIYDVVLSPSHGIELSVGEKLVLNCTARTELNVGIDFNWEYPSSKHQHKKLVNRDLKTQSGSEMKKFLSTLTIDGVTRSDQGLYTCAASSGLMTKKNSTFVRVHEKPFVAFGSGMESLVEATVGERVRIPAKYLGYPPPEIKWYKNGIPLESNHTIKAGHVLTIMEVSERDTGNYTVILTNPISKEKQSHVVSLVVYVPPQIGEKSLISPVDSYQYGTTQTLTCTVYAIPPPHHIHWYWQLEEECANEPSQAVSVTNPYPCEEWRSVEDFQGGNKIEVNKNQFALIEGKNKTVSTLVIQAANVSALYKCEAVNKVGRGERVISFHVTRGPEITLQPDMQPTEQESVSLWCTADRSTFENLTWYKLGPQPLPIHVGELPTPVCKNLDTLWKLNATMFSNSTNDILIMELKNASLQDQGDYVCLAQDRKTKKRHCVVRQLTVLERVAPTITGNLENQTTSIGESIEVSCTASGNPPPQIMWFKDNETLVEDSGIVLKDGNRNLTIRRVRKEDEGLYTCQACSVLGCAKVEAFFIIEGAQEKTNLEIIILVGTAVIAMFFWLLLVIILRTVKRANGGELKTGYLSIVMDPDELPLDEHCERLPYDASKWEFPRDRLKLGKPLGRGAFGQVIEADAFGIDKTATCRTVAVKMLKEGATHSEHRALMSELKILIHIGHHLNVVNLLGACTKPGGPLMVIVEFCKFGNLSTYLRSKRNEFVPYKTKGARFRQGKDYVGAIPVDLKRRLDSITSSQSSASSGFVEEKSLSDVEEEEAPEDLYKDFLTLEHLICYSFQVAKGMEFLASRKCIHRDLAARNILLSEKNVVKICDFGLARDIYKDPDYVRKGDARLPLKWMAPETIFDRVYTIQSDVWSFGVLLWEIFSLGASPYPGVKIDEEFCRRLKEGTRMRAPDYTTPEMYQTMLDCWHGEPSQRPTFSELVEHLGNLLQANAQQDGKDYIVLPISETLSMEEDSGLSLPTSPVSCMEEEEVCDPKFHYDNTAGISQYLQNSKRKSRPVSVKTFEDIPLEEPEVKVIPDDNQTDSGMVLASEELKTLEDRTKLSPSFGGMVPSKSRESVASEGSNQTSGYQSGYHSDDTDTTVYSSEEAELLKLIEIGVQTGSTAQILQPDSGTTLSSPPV
Sequence of CYP3A4 (P08684 whole entry): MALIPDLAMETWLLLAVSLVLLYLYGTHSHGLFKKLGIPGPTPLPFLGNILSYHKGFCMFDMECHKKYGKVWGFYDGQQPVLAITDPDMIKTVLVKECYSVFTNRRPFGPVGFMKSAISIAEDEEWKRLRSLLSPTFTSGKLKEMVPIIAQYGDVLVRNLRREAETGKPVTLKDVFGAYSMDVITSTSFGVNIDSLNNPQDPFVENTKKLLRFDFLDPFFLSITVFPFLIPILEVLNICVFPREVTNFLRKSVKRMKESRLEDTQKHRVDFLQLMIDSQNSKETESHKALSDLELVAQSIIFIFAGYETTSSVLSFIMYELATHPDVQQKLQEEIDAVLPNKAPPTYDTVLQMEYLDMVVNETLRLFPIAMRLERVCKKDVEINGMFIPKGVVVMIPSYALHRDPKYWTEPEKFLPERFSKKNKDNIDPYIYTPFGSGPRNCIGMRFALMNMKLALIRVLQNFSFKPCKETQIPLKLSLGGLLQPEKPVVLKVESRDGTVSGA
Sequence of CYP2C19 (P33261 whole entry): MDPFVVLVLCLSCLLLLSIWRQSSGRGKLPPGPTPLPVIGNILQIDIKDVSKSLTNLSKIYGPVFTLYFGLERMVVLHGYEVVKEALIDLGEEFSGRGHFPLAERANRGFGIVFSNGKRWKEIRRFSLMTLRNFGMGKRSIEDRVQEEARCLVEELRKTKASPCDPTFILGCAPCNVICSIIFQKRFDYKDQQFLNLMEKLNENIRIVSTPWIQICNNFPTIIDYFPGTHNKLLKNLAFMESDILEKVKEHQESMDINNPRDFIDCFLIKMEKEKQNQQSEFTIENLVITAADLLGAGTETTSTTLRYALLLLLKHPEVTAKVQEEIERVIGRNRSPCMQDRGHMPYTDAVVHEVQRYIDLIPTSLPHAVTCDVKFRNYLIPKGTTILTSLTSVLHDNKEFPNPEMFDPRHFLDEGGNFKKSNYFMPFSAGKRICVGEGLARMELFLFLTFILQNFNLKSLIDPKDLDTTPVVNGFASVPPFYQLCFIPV
Sequence of CYP2D6 (P10635 whole entry): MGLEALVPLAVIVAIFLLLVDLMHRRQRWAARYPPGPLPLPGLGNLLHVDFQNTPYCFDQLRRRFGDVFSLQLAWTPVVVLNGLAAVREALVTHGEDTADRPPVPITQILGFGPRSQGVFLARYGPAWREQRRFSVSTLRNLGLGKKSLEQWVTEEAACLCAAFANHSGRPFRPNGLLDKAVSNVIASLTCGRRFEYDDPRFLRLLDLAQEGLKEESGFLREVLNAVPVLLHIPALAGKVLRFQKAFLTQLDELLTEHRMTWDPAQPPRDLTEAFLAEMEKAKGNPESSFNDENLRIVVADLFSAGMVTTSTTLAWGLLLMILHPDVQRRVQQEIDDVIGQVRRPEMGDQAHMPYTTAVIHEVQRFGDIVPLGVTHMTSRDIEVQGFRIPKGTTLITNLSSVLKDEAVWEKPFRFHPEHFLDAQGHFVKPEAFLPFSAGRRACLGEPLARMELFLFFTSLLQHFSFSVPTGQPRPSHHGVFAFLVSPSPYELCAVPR

Compound `O=C(c1ccc(CN2CCCCC2)cc1)N1CCc2nc(-c3cc4ccccc4[nH]c3=O)[nH]c2C1` has an IC50 [1] of 1.3 nM.
With `O=C(CN1CCCCC1)N1CCc2nc(-c3cc4cc(F)ccc4[nH]c3=O)[nH]c2C1` the IC50 [1] was 8 nM.
Work on `O=C(c1ccncc1)N1CCc2nc(-c3cc4c(F)cccc4[nH]c3=O)[nH]c2C1` yielded an IC50 [1] of 800 nM.
For `O=C(CN1CCCCC1)N1CCc2nc(-c3cc4cc(Cl)ccc4[nH]c3=O)[nH]c2C1`, the IC50 [1] was 22 nM.
Compound `O=C(OCc1ccccc1)N1CCc2nc(-c3cc4ccccc4[nH]c3=O)[nH]c2C1` has an IC50 [1] of 600 nM.
`COc1ccc(NC(=O)N2CCc3nc(-c4cc5ccccc5[nH]c4=O)[nH]c3C2)cc1` showed an IC50 [1] of 46 nM.
Work on `CN1CCc2nc(-c3cc4ccccc4[nH]c3=O)[nH]c2C1` yielded an IC50 [2] of 1000 nM and an IC50 [1] of 1000 nM.
Work on `O=C(c1ccncc1)N1CCc2nc(-c3cc4ccccc4[nH]c3=O)[nH]c2C1` yielded an IC50 [1] of 200 nM.
With `CN1CCN(CC(=O)N2CCc3nc(-c4cc5cc(Cl)ccc5[nH]c4=O)[nH]c3C2)CC1` the IC50 [1] was 19 nM.
In the case of `CN1CCN(CC(=O)N2CCc3nc(-c4cc5c(F)cccc5[nH]c4=O)[nH]c3C2)CC1`, the IC50 [1] is reported as 1050 nM.
With `O=C(CN1CCCCC1)N1CCc2nc(-c3cc4ccccc4[nH]c3=O)[nH]c2C1` the IC50 [1] was 16 nM.
For `O=C(CN1CCCCC1)N1CCc2nc(-c3cc4c(F)cccc4[nH]c3=O)[nH]c2C1`, the IC50 [1] was 740 nM.
In the case of `O=C(CN1CCCC1)N1CCc2nc(-c3cc4ccccc4[nH]c3=O)[nH]c2C1`, the IC50 [1] is reported as 400 nM.
Compound `COc1ccc2[nH]c(=O)c(-c3nc4c([nH]3)CN(C(=O)CN3CCCCC3)CC4)cc2c1` has an IC50 [1] of 280 nM.
With `COc1ccc2[nH]c(=O)c(-c3nc4c([nH]3)CN(C(=O)CN3CCN(C)CC3)CC4)cc2c1` the IC50 [1] was 1100 nM.
Work on `O=C(c1cccnc1)N1CCc2nc(-c3cc4c(F)cccc4[nH]c3=O)[nH]c2C1` yielded an IC50 [1] of 600 nM.
For `CCN(CC)CC(=O)N1CCc2nc(-c3cc4ccccc4[nH]c3=O)[nH]c2C1`, the IC50 [1] was 300 nM.
Compound `O=C(Cc1ccncc1)N1CCc2nc(-c3cc4ccccc4[nH]c3=O)[nH]c2C1` has an IC50 [1] of 6.7 nM.
With `O=C(CN1CCOCC1)N1CCc2nc(-c3cc4c(F)cccc4[nH]c3=O)[nH]c2C1` the IC50 [1] was 1100 nM.
With `O=C(Cc1ccccn1)N1CCc2nc(-c3cc4cc(F)ccc4[nH]c3=O)[nH]c2C1` the IC50 [1] was 0.7 nM.
`CN1CCN(CC(=O)N2CCc3nc(-c4cc5ccccc5[nH]c4=O)[nH]c3C2)CC1` gave an IC50 [1] of 300 nM.
Compound `O=C(Cc1ccccn1)N1CCc2nc(-c3cc4ccccc4[nH]c3=O)[nH]c2C1` has an IC50 [1] of 1.3 nM.
`O=C(Cc1ccncc1)N1CCc2nc(-c3cc4cc(F)ccc4[nH]c3=O)[nH]c2C1` showed an activity at 20 min, 10 µM (CYP2D6) of 21%, a remaining at 0.5 h, 10 µM [3] of 93% and an activity at 20 min, 10 µM (CYP1A2) of 58%. It also gave an activity at 20 min, 10 µM (CYP3A4) of 33%, an activity at 20 min, 10 µM (CYP2C19) of 35% and an IC50 [1] of 8.6 nM. It also gave an activity at 20 min, 10 µM (CYP2C9) of 28%.
`O=C(c1ccncc1)N1CCc2nc(-c3cc4cc(F)ccc4[nH]c3=O)[nH]c2C1` gave an Activity (HUVEC [4]) of 72%, an activity at 20 min, 10 µM (CYP2D6) of 90% and an Activity (HUVEC [5]) of 120%. It also gave an Activity (HUVEC [6]) of 71%, a remaining at 0.5 h, 10 µM [3] of 99% and an activity at 20 min, 10 µM (CYP1A2) of 96%. The activity at 20 min, 10 µM (CYP3A4) was 89%, the activity at 20 min, 10 µM (CYP2C19) was 77% and the IC50 [1] was 0.3 nM. The Activity (HUVEC [7]) was 62%, the Activity (HUVEC [8]) was 93% and the activity at 20 min, 10 µM (CYP2C9) was 53%.
`O=C(CN1CCOCC1)N1CCc2nc(-c3cc4cc(Cl)ccc4[nH]c3=O)[nH]c2C1` gave an IC50 [1] of 35 nM.
For `O=C(c1cccnc1)N1CCc2nc(-c3cc4cc(F)ccc4[nH]c3=O)[nH]c2C1`, the activity at 20 min, 10 µM (CYP2D6) was 67%, the remaining at 0.5 h, 10 µM [3] was 96% and the activity at 20 min, 10 µM (CYP1A2) was 86%. The activity at 20 min, 10 µM (CYP3A4) was 83%, the activity at 20 min, 10 µM (CYP2C19) was 92% and the IC50 [1] was 1 nM. The activity at 20 min, 10 µM (CYP2C9) was 99%.
Work on `Cc1cccc(NC(=O)N2CCc3nc(-c4cc5ccccc5[nH]c4=O)[nH]c3C2)c1` yielded an IC50 [1] of 2.1 nM.
With `COc1ccc2[nH]c(=O)c(-c3nc4c([nH]3)CN(C(=O)CN3CCOCC3)CC4)cc2c1` the IC50 [1] was 760 nM.
Compound `O=c1[nH]c2ccccc2cc1-c1nc2c([nH]1)CN(Cc1ccccc1)CC2` has an IC50 [1] of 6000 nM.
Work on `O=C(c1cccnc1)N1CCc2nc(-c3cc4ccccc4[nH]c3=O)[nH]c2C1` yielded an IC50 [1] of 200 nM.
For `O=C(CN1CCOCC1)N1CCc2nc(-c3cc4cc(F)ccc4[nH]c3=O)[nH]c2C1`, the IC50 [1] was 4.3 nM.
With `O=C(Cc1ccncc1)N1CCc2nc(-c3cc4cc(Cl)ccc4[nH]c3=O)[nH]c2C1` the IC50 [1] was 0.5 nM.
`CN1CCN(CC(=O)N2CCc3nc(-c4cc5cc(F)ccc5[nH]c4=O)[nH]c3C2)CC1` showed an IC50 [1] of 13 nM.
Work on `O=c1[nH]c2ccccc2cc1-c1nc2c([nH]1)CN(C1CCNCC1)CC2` yielded an IC50 [1] of 5000 nM.
Compound `O=C(c1ccc(CN2CCCCC2)cc1)N1CCc2nc(-c3cc4cc(F)ccc4[nH]c3=O)[nH]c2C1` has an Activity (HUVEC [4]) of 82%, an activity at 20 min, 10 µM (CYP2D6) of 100% and an Activity (HUVEC [5]) of 92.3%. For the same compound, the Activity (HUVEC [6]) was 79%, the activity at 20 min, 10 µM (CYP1A2) was 89% and the activity at 20 min, 10 µM (CYP3A4) was 16%. The activity at 20 min, 10 µM (CYP2C19) was 100%, the remaining at 0.5 h, 2 µM [9] was 92% and the IC50 [1] was 4.9 nM. The Activity (HUVEC [7]) was 99%, the Activity (HUVEC [8]) was 102% and the activity at 20 min, 10 µM (CYP2C9) was 94%.
`O=C(CN1CCOCC1)N1CCc2nc(-c3cc4ccccc4[nH]c3=O)[nH]c2C1` gave an IC50 [1] of 300 nM.
